In ChEMBL document CHEMBL4028870, “Controlling Plasma Stability of Hydroxamic Acids: A MedChem Toolbox” (J Med Chem, 2017):

Assays:
Type in all cases: ADME, cell-free
Plasma [1] = test: Half life in rat plasma at 10 uM up to 360 mins in presence of 3-cyclohexylpropanehydroxamic acid by LC-MS/MS analysis; conditions: 6 h
Plasma [2] = test: Stability in rat plasma at 10 uM up to 360 mins in presence of EDTA by LC-MS/MS analysis; conditions: 6 h
Method in brief: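 Rat plasma incubated in duplicate at 37 °C with 10 µM test compound (1% methanol), plus either 1 mM DTNB (11) or 0.5 mM EDTA (12). Duplicate controls used methanol in place of the inhibitor. Samples taken from 0 to 360 min and quenched with 9 volumes of cold methanol containing internal standard. Remaining compound measured by LC-MS/MS relative to T0.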

Plasma [3] = test: Half life in rat plasma at 10 uM up to 360 mins in presence of 4-cyclohexylbutanehydroxamic acid by LC-MS/MS analysis; conditions: 6 h
[4] = Half life in rat plasma at 10 uM up to 360 mins in presence of N-hydroxy-N'-phenylsuccinamide by LC-MS/MS analysis; conditions: with N-hydroxy-N'-phenylsuccinamide (concentration not stated)

- t1/2 (Plasma [1]): 22.6 h
- Stability (Plasma [2]): Unstable
- t1/2 (Plasma [3]): 30.9 h
- half-life at 10 µM [4]: 20 h
Compound: O=C(CCCc1ccccc1)NO [PHENYLBUTYRYLHYDROXAMIC ACID]
